Most compounds without a hit are left out; they make up all but 3.6% or so of the library.
SR-BI uptake up: enhances SR-BI lipid uptake from DiI-HDL; CHO ldlA[mSR-BI] cells, DiI-HDL uptake fluorescence, 3 h; 100 = double the neutral-control signal; activation, % at 12.5 µM; 0.096% of 320,000 active;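 active = mean replicate activation of at least 60% and every replicate at or above 60%; inconclusive = mean or all-replicate condition met, but not both; inactive = mean below 60% and not all replicates reaching 60%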
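Material: SR-BI-overexpressing, LDLR-lacking CHO cells; schedule: compound exposure 3 h, 37 °C; reagent: DiI-labelled HDL at 10 µg/mL final; technique: bottom-read fluorescence, 550/595 nm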
SR-BI HDL uptake: mouse SR-BI HDL lipid transfer inhibition. Q61009. ldlA[mSR-BI] CHO cells, DiI-HDL uptake fluorescence, 3 h. inhibition, % at 12.5 µM. 0.96% of 320,000 active. AID 488896;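 active = mean replicate inhibition of at least 70% and a set share of replicates each scoring 70 or more; inconclusive = meets just one of the two criteria; inactive = fails both criteria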
Target sequence (Q61009 whole entry, looked up): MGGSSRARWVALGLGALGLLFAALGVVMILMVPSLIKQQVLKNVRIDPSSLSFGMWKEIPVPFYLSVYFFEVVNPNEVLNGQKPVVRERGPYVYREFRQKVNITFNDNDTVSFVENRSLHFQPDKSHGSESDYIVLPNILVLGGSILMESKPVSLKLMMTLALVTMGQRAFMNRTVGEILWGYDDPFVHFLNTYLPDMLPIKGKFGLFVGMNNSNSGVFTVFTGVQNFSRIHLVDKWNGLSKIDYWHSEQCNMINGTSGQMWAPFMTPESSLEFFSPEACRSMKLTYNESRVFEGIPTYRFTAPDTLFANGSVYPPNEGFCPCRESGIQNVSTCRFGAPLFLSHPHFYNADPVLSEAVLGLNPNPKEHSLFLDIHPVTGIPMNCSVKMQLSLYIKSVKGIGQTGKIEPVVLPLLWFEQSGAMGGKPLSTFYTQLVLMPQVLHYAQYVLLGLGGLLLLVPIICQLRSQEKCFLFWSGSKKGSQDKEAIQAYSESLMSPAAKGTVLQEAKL
Wnt act: activates Wnt/beta-catenin signaling in a reporter cell assay; activator, plate reader; activation, % at 9.35 µM; 1.2% of 300,000 active; AID 743398; in the data active = activation above about 30%, passing the limit was not always enough; inconclusive = no clear call, values can overlap the other calls
MITF act: activators of MITF-driven TRPM1 promoter activity in SK-MEL-5 cells. 0.75% of 300,000 active. activation, % at 12.5 µM. SK-MEL-5 TRPM1-promoter luciferase, 24 h; % of positive control, neutral wells = 0. AID 588334;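 active = mean activation of at least 80% with every replicate also reaching 80%; inconclusive = mean reaches 80% but some replicate falls short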
HSF1 activator: increases HSF-1 driven luciferase reporter signal. NIH3T3-HGL HSF-1 luciferase reporter, MG132, 8 h; 100% = twice DMSO control signal. activation, % at 9 µM. 1.7% of 300,000 active. AID 504408;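 active = mean replicate activation of at least 50% with a set share of replicates each reaching 50%; inconclusive = only one of those two conditions met; inactive = mean below 50% and too few replicates reaching it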
A number is an active result; 0 = inactive; ? = inconclusive; - = not tested or not shown; ! = not confirmed by another sample.

SMILES	SR-BI uptake up	SR-BI HDL uptake	Wnt act	MITF act	HSF1 activator
Cc1ccc(C)c2[nH]c(=O)c(CN(CC3CCCO3)C(=S)NCc3ccco3)cc12 (stereo not given)	-	-	0	0	0
O=C(Nc1ccccc1C(=O)O)c1cccc(NC(=O)c2ccccc2Cl)c1	0	0	0	-	0
Cc1ccc(NC(=O)c2ccccc2O)cc1	0	0	0	0	82
O=C(Nc1ccc2c(c1)OCCO2)c1ccccc1	0	0	-	0	0
COC(=O)N/N=C/c1cc(N=Nc2ccccc2)ccc1O	0	0	0	0	0
N#C/C(=C\c1ccc(OCc2ccc(C(=O)O)cc2)cc1)C(=O)NCc1ccccc1	0	0	0	0	0
CCOC(=O)C1(C)CCN1C(=O)Cc1ccc(OC)cc1 (stereo not given)	-	-	0	-	-
CCN(CC)C1CCN(C(=O)c2ccc(OC3CCN(C(=O)CCOC)CC3)cc2)C1 (stereo not given)	-	-	0	-	-
O=S(=O)(NCC(c1ccc2c(c1)OCO2)N1CCOCC1)c1ccc(Cl)cc1 (stereo not given)	0	0	0	0	0
CCOc1ncccc1C(=O)OCC(=O)c1cc(C)n(Cc2ccco2)c1C	0	0	46	0	0
C=CCN(c1ccccc1OC)S(=O)(=O)c1cccc(C(=O)NCC(c2ccc(OC)cc2)N2CCCC2)c1 (stereo not given)	0	0	0	0	-
Cc1cnc(NC(=O)COc2ccc3c(c2)CCC3)s1	0	0	43.1	0	0
c1coc(CNc2nc3ccccc3s2)c1	-	-	35.6	0	79.8
O=C1c2ccccc2C(=O)N1CCC(=O)N1CCc2ccccc21	0	0	-	0	-
COc1ccc(OC)c(-c2csc(N(Cc3ccco3)C(=O)c3cccs3)n2)c1	0	0	-	-	0
O=C(Cn1nnc(-c2ccccc2)n1)OCc1ccccc1	0	0	0	0	0
COC(=O)N1CCCCC1c1cc(C(=O)Nc2cccc3c2CCCC3)no1 (stereo not given)	-	-	0	-	-
O=C(/C=C(\Nc1cc(Cl)c(Cl)c(Cl)c1)c1ccccc1)c1ccccc1	-	-	0	-	-
C=CCN1C(=O)C(CC(=O)Nc2ccccc2F)S/C1=N\c1nccs1 (stereo not given)	0	84	0	0	0
COc1ccc(NC(=O)C2c3ccccc3OCC(=O)N2Cc2cccnc2)cc1 (stereo not given)	-	-	0	-	-
COc1ccc(C2Nc3ccccc3C(=O)N2Cc2ccco2)cc1CN1C(=O)c2ccccc2C1=O (stereo not given)	0	0	0	0	62.9!
C(=N\Nc1nc2ccccc2[nH]1)/c1ccncc1	0	0	0	0	0
CCOC(=O)c1c(C)n(OCc2ccccc2)c2ccc3c(no[n+]3[O-])c12	0	86	0	0	0
COC(=O)/C(=C(O)\C=C\c1ccccc1[N+](=O)[O-])c1nc2ccccc2[nH]1	0	89	0	0	0
Oc1ccc(/C=N/Nc2ncc(Cl)cc2Cl)cc1	0	0	0	88	0
SMILES	SR-BI uptake up	SR-BI HDL uptake	Wnt act	MITF act	HSF1 activator
CC(C)(C)NCC(=O)N/N=C/c1ccc(OCc2ccccc2)cc1	0	0	0	87	0
c1ccc2oc(C3=NNC(=NC4CC4)SC3)cc2c1	0	82.1	0	0	0
CC(C)C[C@H]1CN(CCCC[C@H]2CNC(=O)C(=O)N2Cc2ccccc2)C(=O)C(=O)N1CCc1ccc(O)cc1	-	-	0	-	-
COC(=O)C(=C/C(C)=C/c1cccs1)C(=O)OC	0	0	0	0	66
CC(=O)Nc1ccc2c(c1)-c1ccc(F)cc1C2	0	0	0	0	-
CCN(CC)C(=O)C1CCCN(c2ccc([N+](=O)[O-])cc2/C=N/NC(=O)c2cccc([N+](=O)[O-])c2)C1 (stereo not given)	0	90	0	-	0
COc1ccc(C(=O)Nc2nc3ccc(S(C)(=O)=O)cc3s2)cc1	0	0	0	0	0
Cn1cccc1C(=O)Nc1ccc(N2CCOCC2)cc1	0	0	38	0	-
CCOC(=O)c1sc(Nc2ccc(Br)cc2)nc1C	0	0	0	0	0
COC(=O)c1cc2c(c3c4ccccc4n(S(C)(=O)=O)c13)C(=O)N(Cc1ccccc1)C2	-	-	0	-	-
O=C(Nc1ccc(-c2cn3c(n2)SCC3)cc1)c1ccc2ccccc2n1	0	0	0	0	0
O=S(=O)(c1ccc(Cl)c(NC(=S)N/N=C/c2ccc(O)cc2)c1)N1CCOCC1	-	-	-	0	56.1
CC(=O)c1c(C)[nH]c(C(=O)Nc2ccc(C)c(S(=O)(=O)N(C)C)c2)c1C	0	0	0	93	0
C/C(Cc1ccccc1)=N\NC(=O)CNC(=O)c1cccc(Cl)c1	0	0	33	0	0
Cc1cc(C(=O)Nc2nc3ccc(Cl)cc3s2)nn1C	-	-	60	-	0
Cc1ccc(SCC(=O)N2CCc3ccccc32)cc1	0	0	0	0	80.3
O=C(Nc1ccc(N2CCOCC2)cc1)c1ccncc1	0	0	0	0	0
CCOC(=O)N1CCN(C(=O)CSCC(=O)Nc2nc(-c3ccc(-c4ccccc4)cc3)cs2)CC1	0	85	0	0	0
Nc1[nH]c(C(=O)c2ccccc2)c(-c2ccccn2)c1C(=O)c1c[nH]c2ccccc12	-	-	0	-	-
C[C@H](CO)N1C[C@H](C)[C@@H](CN(C)C(=O)Nc2ccc3c(c2)OCO3)OCc2cn(nn2)CCCC1=O	-	-	0	-	-
O=C(Oc1ccc(Cl)cc1)N1CCOCC1	0	0	0	0	0
CC(C)(O)C#Cc1ccc(C(=O)Nc2ccc3c(c2)OCO3)s1	0	0	30.9	0	60.3
COC(=O)c1[nH]c2cc(C)ccc2c1NC(=O)CN1CCN(c2ccccc2OC)CC1	0	76	-	0	0
Cc1ccc(O)c(C=Nc2cc(C)ccc2O)c1	0	0	0	0	0
N#Cc1cc2cc3c(cc2nc1N1CCCCC1)OCCO3	0	0	32	102	0
SMILES	SR-BI uptake up	SR-BI HDL uptake	Wnt act	MITF act	HSF1 activator
O=S(=O)(c1ccc(C(F)(F)F)cc1)N1CCCc2nc(-c3ccc(Br)cc3)ccc21	-	-	0	-	-
O=C1/C(=C\c2cccc(O)c2O)SC(=S)N1Cc1ccccc1	0	133	0	-	0
CCOC(=O)Cn1c(=O)oc2cc(S(=O)(=O)N3CCN(C(=O)c4ccco4)CC3)ccc21	0	0	0	0	71
COc1ccc(NC(=O)CON=CC(=O)Nc2ccc(C)cc2)c(OC)c1	0	0	0	0	-
CCOC(=O)/C=C(/C)N1N=C(c2ccc(OC)cc2)CC1c1cccc([N+](=O)[O-])c1 (stereo not given)	0	0	0	0	59
Cc1ccc(C2=NN(S(C)(=O)=O)C(c3cccs3)C2)cc1 (stereo not given)	0	0	-	?	0
COc1ccc2nc(SCc3ccccc3C)nc(C)c2c1	0	0	?	0	55
CCNC(=O)C1(C)CCN(C(=O)c2c(F)cccc2F)C1 (stereo not given)	-	-	0	-	-
CCCCOC(=O)c1ccc(-c2ccc(/C=N/NC(=S)NCC)o2)cc1	0	88	0	0	0
O=C(OCC(=O)c1ccc[nH]1)c1ccc(C(F)(F)F)cc1	0	0	0	0	-
COc1ccc2oc(C(=O)Nc3ccccn3)c(C)c2c1	0	0	43	0	0

Screening data: PubChem, Broad Institute
